Source: ChEMBL document CHEMBL4725448, “Substituted Azabicyclo[2.2.1]heptanes as Selective Orexin-1 Antagonists: Discovery of JNJ-54717793” (ACS Med Chem Lett, 2020)

Tests used:
[1] = Cmax in primate; type: ADME; conditions: primates
[2] = Ex vivo receptor occupancy at OX1R in Sprague-Dawley rat brain tenia tecta using [3H]SB-674042 labelling at 30 mg/kg, po measured after 0.5 hrs by autoradiography; type: functional
Outline: (§1)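 Ex vivo OX1R binding autoradiography in rat tenia tecta after a 30 mg/kg po dose; percent occupancy read at 0.5 and 2 h.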

[3] = Protein binding in human plasma assessed as free fraction; type: ADME, cell-free
[4] = Volume of distribution at steady state in primate; type: ADME; conditions: primates; read-out: Vdss
[5] = target: T1, PXR (NR1I2) (Homo sapiens, UniProt O75469); assay: Induction of human PXR at 10 uM relative to control; type: ADME; conditions: read-out: Activity
T1 sequence (O75469 whole entry): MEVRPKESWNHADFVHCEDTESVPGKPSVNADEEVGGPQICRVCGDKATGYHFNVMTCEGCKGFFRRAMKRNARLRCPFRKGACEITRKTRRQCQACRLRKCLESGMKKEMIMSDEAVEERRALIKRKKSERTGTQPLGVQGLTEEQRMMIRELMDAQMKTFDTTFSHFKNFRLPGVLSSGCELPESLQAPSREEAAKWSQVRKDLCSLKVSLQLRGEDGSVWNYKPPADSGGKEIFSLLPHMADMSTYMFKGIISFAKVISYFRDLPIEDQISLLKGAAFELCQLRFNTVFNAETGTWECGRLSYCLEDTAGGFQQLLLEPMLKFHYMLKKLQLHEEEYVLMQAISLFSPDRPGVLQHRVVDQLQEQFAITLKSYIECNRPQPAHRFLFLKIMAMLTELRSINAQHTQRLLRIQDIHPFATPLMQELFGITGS
Outline: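 Human PXR activation as an indirect measure of CYP3A4 induction, at 10 μM, expressed as % of rifampicin control activation.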

[6] = Clearance in dog at 0.5 mg/kg, iv and […], po; type: ADME, organism-based, Canis lupus familiaris; conditions: in vivo, dose 2.5 mg/kg
[7] = Cmax in dog assessed as NOAEL at 25 mg/kg, po administered for 6 days; type: ADME, organism-based, Canis lupus familiaris; design: route oral, dose 25 mg/kg, time 6 day; conditions: in vivo
Outline: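 Six-day dog toxicology study with oral dosing; NOAEL-level Cmax; exposures compared between sexes and between day 0 and day 5.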

[8] = Protein binding in dog plasma assessed as free fraction; type: ADME, cell-free, Canis lupus familiaris
[9] = AUC in human at 50 mg/day; type: ADME; design: dose 50 mg
[10] = Stability in mouse liver microsomes assessed as extraction ratio; type: ADME, Microsome; conditions: read-out: ERH
[11] = Ex vivo receptor occupancy at OX1R in Sprague-Dawley rat brain tenia tecta using [3H]SB-674042 labelling at 10 mg/kg, po measured after 2 hrs by autoradiography; type: functional
Outline: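 Rats received a single oral dose, and OX1R occupancy was measured by ex vivo binding autoradiography in brain tenia tecta sections at 0.5, 2 and 6 h after dosing. Occupancy is expressed as percent. Brain and plasma drug levels (ng/mL) were also sampled at the 0.5 h time point.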

[12] = Oral bioavailability in mouse at 5 mg/kg; type: ADME, organism-based; conditions: in vivo
[13] = Ex vivo receptor occupancy at OX1R in Sprague-Dawley rat brain tenia tecta using [3H]SB-674042 labelling at 30 mg/kg, po measured after 2 hrs by autoradiography; type: functional; outline: as §1
[14] = target: T2, Orexin/Hypocretin receptor type 1 (Homo sapiens, UniProt O43613); assay: Binding affinity to human […]
T2 sequence (O43613 whole entry): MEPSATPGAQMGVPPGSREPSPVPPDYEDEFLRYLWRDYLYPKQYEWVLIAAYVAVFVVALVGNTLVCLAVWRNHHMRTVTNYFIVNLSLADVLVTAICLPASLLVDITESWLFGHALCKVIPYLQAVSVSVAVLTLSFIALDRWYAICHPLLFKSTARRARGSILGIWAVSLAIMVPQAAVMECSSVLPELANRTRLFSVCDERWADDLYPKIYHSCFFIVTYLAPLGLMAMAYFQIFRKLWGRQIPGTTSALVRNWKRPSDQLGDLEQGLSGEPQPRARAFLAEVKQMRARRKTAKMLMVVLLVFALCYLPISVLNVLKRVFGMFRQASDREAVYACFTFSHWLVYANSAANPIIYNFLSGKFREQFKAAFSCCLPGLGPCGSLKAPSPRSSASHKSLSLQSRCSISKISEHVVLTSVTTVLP

[15] = Volume of distribution at steady state in dog at 0.5 mg/kg, iv and […], po; type: ADME, organism-based, Canis lupus familiaris; conditions: in vivo, dose 2.5 mg/kg, read-out: Vdss
[16] = AUC in rat assessed as NOAEL at 250 mg/kg, po administered as repeated dose for 5 days; type: ADME, organism-based; design: time 5 day, dose 250 mg/kg; conditions: in vivo
[17] = Drug concentration in Sprague-Dawley rat brain at 10 mg/kg, po after 0.5 hrs by LC-MS/MS analysis; type: ADME, organism-based; conditions: read-out: Ct
Outline: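 Brain and plasma levels (ng/mL) sampled 0.5 h after oral dosing at 10 or 30 mg/kg, alongside the ex vivo tenia tecta occupancy study.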

[18] = Protein binding in rat brain assessed as free fraction; type: ADME, tissue-based

`O=C(c1cccc(F)c1-c1ncccn1)N1[C@@H]2CC[C@H]1[C@H](Nc1cnc(C(F)(F)F)cn1)C2` showed a Cmax [1] of 349 ng/mL, an Activity [2] of 100% and a fraction unbound [3] of 0.2. The Vd [4] was 0.8 L/kg, the activity at 10 µM [5] was 29% and the clearance [6] was 0.9 mL/min/kg. It also gave a Cmax [7] of 15100 ng/mL, a fraction unbound [8] of 0.21 and an AUC [9] of 6870 ng·h/mL. For the same molecule, the hepatic extraction ratio [10] was 0.4, the Activity [11] was 41% and the bioavailability [12] was 58%. The Activity [13] was 100%, the Ki [14] was 16 nM and the Vd [15] was 0.6 L/kg. For the same molecule, the AUC at 120 h [16] was 101000 ng·h/mL, the concentration at 0.5 h [17] was 188 ng/mL and the fraction unbound [18] was 0.09.
